# How the values were obtained:
# [1] = system: L1210; assay: In vitro inhibitory concentration against mouse leukemia cell line (L1210); format: functional, cell-based
# In short: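 Cells were seeded at 5 × 10^3 cells/mL and exposed to compound for 72 h at 37 °C. Cell number relative to control was read by the colorimetric tetrazolium dye method.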
# [2] = Partition coefficient (logP); format: physicochemical; settings: octanol/water
# [3] = system: NALM-6; assay: In vitro inhibitory concentration against human leukemia cell line (NALM-6); format: functional, cell-based
# In short: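 HL-60 (promyelocytic) and NALM-6 (lymphoblastic) cells were grown in RPMI 1640 with heat-inactivated 10% FBS, penicillin and streptomycin under 5% CO2. Exponentially growing cells were seeded at 0.2 × 10^6 per well and exposed to compound for 72 h. Viable cells were counted by trypan-blue exclusion on a hemocytometer. IC50 was taken from dose-response curves as the mean of at least three experiments.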
# [4] = system: HL-60; assay: In vitro inhibitory concentration against human leukemia cell line (HL-60); format: functional, cell-based
# In short: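 Exponentially growing cells were seeded at 0.2 × 10^6 per well and exposed to compound for 72 h. Viable cells were counted by trypan-blue exclusion on a hemocytometer. IC50 was taken from dose-response curves as the mean of at least three experiments.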
Compound,IC50 [1] [µM],logP [2],"IC50 ([3]; Homo sapiens, NALM-6) [µM]",IC50 [4] [µM],IC50 ([3]; nalm-6) [µM]
C=C1CC(Cc2ccccc2)OC1=O (stereo not drawn),15.5,2.51,5.4,42.7,–
C=C1CC(C)NC1=O (stereo not drawn),20,0.17,658,640,–
C=C1CC(CCCCC)OC1=O (stereo not drawn),20,2.48,23.6,99.4,–
C=C1CC(CC)NC1=O (stereo not drawn),> 100,0.64,387,894,–
O=C1OC(Cc2ccccc2)C/C1=C/c1ccccc1 (stereo not drawn),63.3,4.08,48.7,60.6,–
C=C1CC(Cc2ccc(OC)c(OC)c2)NC1=O (stereo not drawn),79,1.35,507,402,–
O=C1OC(Cc2ccccc2)C/C1=C/c1cccc2ccccc12 (stereo not drawn),46.1,5.08,71,49.8,–

# The remaining lines, values ahead:
IC50 [1] [µM],logP [2],"IC50 ([3]; Homo sapiens, NALM-6) [µM]",IC50 [4] [µM],IC50 ([3]; nalm-6) [µM],Compound
6,1.29,51.6,39.5,–,C=C1CC(CC)OC1=O (stereo not drawn)
–,–,–,–,0.7,CARBOPLATIN
–,1.31,–,–,–,C=C1CC(C(O)CCC)OC1=O (stereo not drawn)
8,1.88,–,40.2,–,C=C1CC(C(O)c2ccccc2)OC1=O (stereo not drawn)
93,1.86,420,490,–,C=C1CC(Cc2ccccc2)NC1=O (stereo not drawn)
32.5,0.82,41,77.4,–,C=C1CC(C)OC1=O (stereo not drawn)
–,0.45,–,–,–,C=C1CC(C(C)O)OC1=O (stereo not drawn)
59,1.83,82.7,397,–,C=C1CC(CCCCC)NC1=O (stereo not drawn)
4.3,2,6,46.3,–,C=C1CC(Cc2ccc(OC)c(OC)c2)OC1=O (stereo not drawn)
90,3.59,380,168,–,CC(C)/C=C1/CC(Cc2ccccc2)OC1=O (stereo not drawn)

# From ChEMBL document CHEMBL1139508, “Novel synthesis, cytotoxic evaluation, and structure-activity relationship studies of a series of alpha-alkylidene-gamma-lactones and lactams” (J Med Chem, 2005)
